Results: ChEMBL document CHEMBL1914298, “Synthesis and inhibition study of monoamine oxidase, indoleamine 2,3-dioxygenase and tryptophan 2,3-dioxygenase by 3,8-substituted 5H-indeno[1,2-c]pyridazin-5-one derivatives” (Eur J Med Chem, 2011)
Calls of active or inactive are those of the source. The calls are words filed in the database; no cut-off is given here.

Columns and labels:
[1] = biological target: T1, Tryptophan 2,3-dioxygenase (Ralstonia metallidurans (strain CH34 / ATCC 43123 / DSM 2839)) (UniProt Q1LK00); test: Inhibition of Ralstonia metallidurans TDO using L-tryptophan as substrate at 25 uM by fluorimetric method; settings: Cupriavidus metallidurans
T1 sequence (whole entry): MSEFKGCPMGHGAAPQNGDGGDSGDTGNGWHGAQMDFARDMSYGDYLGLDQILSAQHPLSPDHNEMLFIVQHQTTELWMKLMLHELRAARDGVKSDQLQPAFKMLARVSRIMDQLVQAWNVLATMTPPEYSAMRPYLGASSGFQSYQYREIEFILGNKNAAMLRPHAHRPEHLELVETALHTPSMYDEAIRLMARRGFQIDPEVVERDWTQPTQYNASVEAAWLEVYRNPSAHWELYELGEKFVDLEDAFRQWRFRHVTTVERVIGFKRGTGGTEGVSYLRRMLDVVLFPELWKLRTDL
Procedure, shortened: (§1)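 Human IDO activity read colourimetrically, rmTDO activity read fluorometrically; compounds tested in vitro at […]; percent inhibition as mean ± SD, n = 3.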

[2] = biological target: T2, Amine oxidase [flavin-containing] A (Homo sapiens, UniProt P21397); test: (§2) Inhibition of human recombinant MAOA expressed in baculovirus-infected BTI insect cells at 10 uM after 1 hr by MAO-GLO two-step bioluminescence assay; settings: 1 h, 10 µM
T2 sequence (P21397 whole entry): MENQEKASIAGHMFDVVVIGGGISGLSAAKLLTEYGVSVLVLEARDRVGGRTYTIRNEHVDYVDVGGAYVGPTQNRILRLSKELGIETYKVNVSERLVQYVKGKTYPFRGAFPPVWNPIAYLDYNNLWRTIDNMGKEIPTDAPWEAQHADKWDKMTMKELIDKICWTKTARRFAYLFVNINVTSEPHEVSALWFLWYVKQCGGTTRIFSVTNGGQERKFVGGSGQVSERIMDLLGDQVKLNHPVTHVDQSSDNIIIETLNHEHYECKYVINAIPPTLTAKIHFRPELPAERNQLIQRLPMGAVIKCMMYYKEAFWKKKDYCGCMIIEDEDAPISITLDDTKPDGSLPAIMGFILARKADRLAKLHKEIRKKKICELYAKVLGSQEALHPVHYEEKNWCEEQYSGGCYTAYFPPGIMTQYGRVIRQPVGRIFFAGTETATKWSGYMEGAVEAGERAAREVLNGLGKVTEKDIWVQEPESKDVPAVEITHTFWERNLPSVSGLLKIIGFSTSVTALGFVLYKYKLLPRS
Procedure, shortened: (§3)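 Recombinant human MAO-A or MAO-B from baculovirus-infected BTI insect cells; test compound at […], in triplicate in vitro; activity measured by luminescent method (Valley et al.); percent inhibition given as mean ± SD, n = 3.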

[3] = biological target: T3, MAO-B (amine oxidase [flavin-containing] B) (Homo sapiens, UniProt P27338); test: Inhibition of human recombinant MAOB expressed in baculovirus-infected BTI insect cells at 10 uM after 1 hr by MAO-GLO two-step bioluminescence assay; procedure, shortened: as §3
T3 sequence (P27338 whole entry): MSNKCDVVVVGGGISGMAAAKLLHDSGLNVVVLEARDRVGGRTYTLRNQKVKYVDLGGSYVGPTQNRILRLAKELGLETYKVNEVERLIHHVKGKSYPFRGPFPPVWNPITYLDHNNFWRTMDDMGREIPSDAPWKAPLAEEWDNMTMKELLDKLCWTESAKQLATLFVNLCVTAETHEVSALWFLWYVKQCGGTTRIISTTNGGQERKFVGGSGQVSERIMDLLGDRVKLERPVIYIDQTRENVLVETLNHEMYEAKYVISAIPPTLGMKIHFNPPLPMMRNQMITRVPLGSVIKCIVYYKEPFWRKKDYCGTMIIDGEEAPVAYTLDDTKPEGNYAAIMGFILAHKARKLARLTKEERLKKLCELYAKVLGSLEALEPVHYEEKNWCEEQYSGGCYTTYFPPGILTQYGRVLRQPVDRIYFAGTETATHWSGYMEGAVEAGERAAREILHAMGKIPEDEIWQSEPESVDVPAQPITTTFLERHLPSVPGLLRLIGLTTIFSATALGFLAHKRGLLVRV

[4] = biological target: Indoleamine 2,3-dioxygenase 1 (Homo sapiens) (UniProt P14902); test: Inhibition of human IDO using L-tryptophan as substrate at 25 uM by colorimetric method; procedure, shortened: as §1
[5] = biological target: T4, Amine oxidase [flavin-containing] B (Homo sapiens, UniProt P27338); test: Inhibition of human recombinant MAOB expressed in baculovirus-infected BTI insect cells after 1 hr by Cheng-Prusoff equation analysis
T4 sequence (P27338 whole entry): T3 sequence (P27338 whole entry)

[6] = biological target: T5, MAO-A (amine oxidase [flavin-containing] A) (Homo sapiens, UniProt P21397); test: as §2; procedure, shortened: as §3
T5 sequence (P21397 whole entry): T2 sequence (P21397 whole entry)

[7] = biological target: T4, Amine oxidase [flavin-containing] B; test: Inhibition of human recombinant MAOB expressed in baculovirus-infected BTI insect cells by Lineweaver-Burk plot analysis

Indoleamine 2,3-dioxygenase 1 (Homo sapiens), sequence (P14902 whole entry, looked up): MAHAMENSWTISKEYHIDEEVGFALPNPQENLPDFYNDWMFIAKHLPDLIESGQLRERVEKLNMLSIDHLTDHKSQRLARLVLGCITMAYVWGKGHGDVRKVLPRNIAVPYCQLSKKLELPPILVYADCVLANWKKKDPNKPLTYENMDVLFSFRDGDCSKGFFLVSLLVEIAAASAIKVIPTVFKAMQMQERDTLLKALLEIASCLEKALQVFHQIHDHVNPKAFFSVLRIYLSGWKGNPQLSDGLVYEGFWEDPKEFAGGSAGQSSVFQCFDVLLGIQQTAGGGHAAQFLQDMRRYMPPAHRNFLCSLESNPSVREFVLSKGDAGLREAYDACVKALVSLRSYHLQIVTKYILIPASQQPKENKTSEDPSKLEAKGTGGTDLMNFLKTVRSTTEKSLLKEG

| SMILES | inhibition [1] | inhibition (INH) [2] | inhibition at 1 h, 10 µM [3] [%] | inhibition [4] | Ki [5] [nM] | inhibition at 1 h, 10 µM [6] [%] | Ki [7] [nM] |
| --- | --- | --- | --- | --- | --- | --- | --- |
| Cc1cc2c(nn1)-c1cc(OCCCC(F)(F)F)ccc1C2=O | 31% | Not Active | 92 | 19% | – | – | – |
| COc1ccc2c(c1)-c1nnc(-c3cccc(C(F)(F)F)c3)cc1C2=O | 18% | Not Active | 36 | inactive | – | – | – |
| O=C1c2ccc(OCCCC(F)(F)F)cc2-c2nnc(-c3cccc(C(F)(F)F)c3)cc21 | 20% | Not Active | 57 | inactive | – | – | – |
| O=C1c2ccc(OCc3ccccc3)cc2-c2nnc(-c3cccc(C(F)(F)F)c3)cc21 | inactive | – | 7 | 17% | – | 10 | – |

Second part, the compound after the results:

| inhibition [1] | inhibition (INH) [2] | inhibition at 1 h, 10 µM [3] [%] | inhibition [4] | Ki [5] [nM] | inhibition at 1 h, 10 µM [6] [%] | Ki [7] [nM] | SMILES |
| --- | --- | --- | --- | --- | --- | --- | --- |
| 19% | – | 93 | 25% | 160 | 15 | 110 | Cc1cc2c(nn1)-c1cc(OCc3cccc(Cl)c3)ccc1C2=O |
| 66% | – | 90 | 14% | 480 | 17 | – | Cc1cccc(COc2ccc3c(c2)-c2nnc(C)cc2C3=O)c1 |
